From ChEMBL document CHEMBL1125735, “trans-hexahydroindolo[4,3-ab]phenanthridines ("benzergolines"), the first structural class of potent and selective dopamine D1 receptor agonists lacking a catechol group” (1991) come the findings set out here.

One assay is filed under the species Bos taurus. As to the kind of experiment: Percent of maximal effect of 125 uM Dopamine in the adenylate cyclase assay. It is filed as functional. In outline:
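Dopamine-sensitive adenylate cyclase assay run on bovine retina tissue.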

The target in assay [1] is D(2) dopamine receptor (Rattus norvegicus) (UniProt P61169). The assay is described as follows: Percent of maximal inhibition by change of S2/S1 versus control at 1 uM for the acetylcholine (ACh) release as a model for Dopamine D2 receptor activation. In kind it is functional. Also noted: scale not given: the % may be the effect or the level left. In outline:
(§1)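 Electrically evoked acetylcholine release measured in rat striatal slices.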

The subject of assay [2] is Dopamine D1 receptor (Bos taurus). The assay is described as follows: Compound was evaluated for its potency to Dopamine D1 stimulating effect in the adenylate cyclase assay.
Assay [3] has as its target D(2) dopamine receptor (Rattus norvegicus) (UniProt P61169). As to the kind of experiment: Percent of maximal inhibition by change of S2/S1 versus control at 1 uM for the cetylcholine (ACh) release as a model for Dopamine D2 receptor activation. In kind it is functional. Also on record: scale not given: the % may be the effect or the level left. Summed up: as §1
Assay [4] has the same target. As to the kind of experiment: Compound was evaluated for its potency to inhibit electrically evoked acetylcholine (ACh) release as a model for Dopamine D2 receptor activation. It is filed as functional. Summed up: as §1
The target is the same in assay [5]. Conditions: 1 uM.

Sequence of D(2) dopamine receptor (Rattus norvegicus) (P61169 whole entry): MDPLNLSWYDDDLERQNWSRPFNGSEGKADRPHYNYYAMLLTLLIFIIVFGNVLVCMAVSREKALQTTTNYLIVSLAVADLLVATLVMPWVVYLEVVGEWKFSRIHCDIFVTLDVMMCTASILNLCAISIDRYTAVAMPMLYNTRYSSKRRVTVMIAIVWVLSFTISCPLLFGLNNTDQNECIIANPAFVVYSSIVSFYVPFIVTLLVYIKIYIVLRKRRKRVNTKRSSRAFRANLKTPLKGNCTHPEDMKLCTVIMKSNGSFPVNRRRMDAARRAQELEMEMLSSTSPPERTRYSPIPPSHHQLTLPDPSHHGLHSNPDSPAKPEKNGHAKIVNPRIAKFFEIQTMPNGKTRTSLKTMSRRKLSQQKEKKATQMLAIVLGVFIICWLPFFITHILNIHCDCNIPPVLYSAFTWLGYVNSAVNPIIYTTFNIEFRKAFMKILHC

In the assay listed under Bos taurus, `CCCN1Cc2ccccc2[C@H]2c3cccc4[nH]cc(c34)C[C@H]21` came in with a Relative activity of 55%. In assay [1], this molecule returned a Control of 0%. In addition, the pD2 in assay [2] was determined as 5.7.
The molecule `CN1Cc2ccccc2[C@H]2c3cccc4c3C(CN4)C[C@H]21` (stereo not given in full) displayed a Control in assay [3] of 0%. The Relative activity in the assay filed under Bos taurus was found to be 0%.
In assay [3], `CN1CCC[C@H]2c3cccc4[nH]cc(c34)C[C@H]21` gave a Control of 30%. In addition, the Relative activity in the assay filed under Bos taurus was 24%. Also, the pD2 in assay [2] came to 5.2; in assay [4], 7.5.
Turning to `CN1CCc2cccc3c2[C@H]1Cc1ccc(O)c(O)c1-3` [APOMORPHINE], in the assay listed under Bos taurus, the Relative activity came to 38%. Further, the pD2 was 6.2 in assay [2] and 7.5 in assay [4]. Moreover, the Control in assay [5] came out at 85%.
With `Oc1ccc([C@@H]2CNCc3ccccc32)cc1O`, in assay [3], the Control came out at 0%. For the same molecule, the Relative activity in the assay listed under Bos taurus worked out at 86%. The same molecule displayed a pD2 in assay [2] of 6.
In the assay filed under Bos taurus, `CN1Cc2ccccc2[C@H]2c3cccc4[nH]cc(c34)C[C@H]21` showed a Relative activity of 57%. This molecule also displayed a Control in assay [1] of 0%. For the same molecule, the pD2 in assay [2] is recorded as 6.1.
`CCCCN1Cc2ccccc2[C@H]2c3cccc4[nH]cc(c34)C[C@H]21` displayed a Control in assay [3] of 0%. For the same molecule, the Relative activity in the assay filed under Bos taurus is 0%.
Take `c1ccc2c(c1)CN[C@@H]1Cc3c[nH]c4cccc(c34)[C@H]21`: the Relative activity in the assay filed under Bos taurus amounted to 82%. For the same molecule, the Control in assay [1] stood at 0%. The pD2 in assay [2] is 6.3.
Molecule `Oc1cc2c(cc1O)C(c1ccccc1)CNCC2` (stereo not given) [SKF-38393] yielded a Control in assay [3] of 0%. The Relative activity in the assay listed under Bos taurus is recorded as 58%. The pD2 in assay [2] came to 6.6.
For `CCN1Cc2ccccc2[C@H]2c3cccc4[nH]cc(c34)C[C@H]21`, the Relative activity in the assay filed under Bos taurus was determined as 72%. Further, in assay [1], the Control is 0%. The molecule further displayed a pD2 in assay [2] of 6.
